Experimental findings from ChEMBL document CHEMBL4229360, “Antimalarial agents against both sexual and asexual parasites stages: structure-activity relationships and biological studies of the Malaria Box compound 1-[5-(4-bromo-2-chlorophenyl)furan-2-yl]-N-[(piperidin-4-yl)methyl]methanamine (MMV019918) and analogues” (Eur J Med Chem, 2018) are described below.

Activity calls are given as the source filed them. No cut-off for these calls is given here.

Data set [1] deals with Plasmodium falciparum. Kind of data set: Antiplasmodial activity against chloroquine-sensitive Plasmodium falciparum D10 after 72 hrs by lactate dehydrogenase assay. As to conditions: D10, 72 h. In kind it is functional, organism-based. A digest of the protocol: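 Asynchronous blood-stage cultures at 1–1.5% parasitemia and 1% final hematocrit in human A+ RBCs, RPMI 1640 with 1% AlbuMax, hypoxanthine, HEPES and glutamine. Serial dilutions from DMSO stocks, final DMSO <1%. Incubated 72 h at 37 °C under 1% O₂/5% CO₂. IC50 is the mean of ≥3 experiments in duplicate.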

The subject of data set [2] is Plasmodium falciparum. The data set can be described thus: Gametocytocidal activity against Plasmodium falciparum 3D7 elo1-pfs16-CBG99 late-stage (4 to 5) gametocytes assessed as inhibition of parasite viability after 72 hrs by luciferase reporter assay. In kind it is functional, organism-based. Conditions: 3D7 elo1-pfs16-CBG99, 72 h. A digest of the protocol: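 Transgenic 3D7elo1-pfs16-CBG99 gametocytes express CBG99 luciferase from the pfs16 promoter. Stage IV–V gametocytes (Giemsa-checked) were exposed at day 8–10 after NAG addition to serial dilutions in complete medium for 72 h. Samples at 2% haematocrit were then mixed 1:1 with D-luciferin (1 mM, pH 5.5 citrate) for 10 min and luminescence was read. IC50 came from non-linear regression, mean of ≥3 experiments in duplicate.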

Data set [3] deals with Plasmodium falciparum. The data set can be described thus: Antiplasmodial activity against asexual blood stage Plasmodium falciparum NF54 after 72 hrs by SYBR green-based fluorometric analysis. Type of data set: functional, organism-based. Conditions: NF54, 72 h. A digest of the protocol: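 Asexual NF54 seeded at 0.83% parasitaemia, 1.5% haematocrit, in RPMI1640 with 10% human serum. Serial dilutions, final DMSO 0.1%. Incubated 72 h at 37 °C under 3% O2, 4% CO2, then read by SYBR Green fluorescence.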

In data set [4] the test system is Plasmodium falciparum. Kind of data set: Gametocytocidal activity against Plasmodium falciparum NF54 HGL gametocytes assessed as inhibition of parasite viability after 72 hrs by ONE-Glo reagent based luminescence assay. In kind it is functional, organism-based. A digest of the protocol: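 NF54 gametocytes raised in 5% haematocrit RPMI1640/10% human serum, with 50 mM NAG on days 4–9. Mainly stage IV gametocytes isolated on day 11 by Percoll gradient and seeded at 5000 cells/well, final DMSO 0.1%. Incubated 72 h at 37 °C, 3% O2, 4% CO2; viability by ONE-Glo luminescence.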

The subject of data set [5] is Plasmodium falciparum. The data set can be described thus: Antiplasmodial activity against gametocytes of Plasmodium falciparum NF54 infected in Anopheles mosquitoes assessed as decrease in infection intensity measured at baseline infection intensity of 30 oocysts/midgut pre-treated with compound for 24 hrs before feeding and measured 8 days post infection by standard membrane feeding assay. In kind it is functional, organism-based. In outline:
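NF54-HGL luciferase-reporter gametocytes were pre-incubated with compound for 24 h, then membrane-fed to Anopheles mosquitoes. Infection was read by luminescence 8 d post-infection, with 24 mosquitoes analysed per feed and each feed done in duplicate. IC50 was derived for infection intensity and for prevalence at a baseline of 30 oocysts/midgut.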

For data set [6], the system named is Plasmodium berghei. The data set can be described thus: Antimalarial activity against liver stage form of mCherry expressing Plasmodium berghei ANKA sporozoites infected in mouse primary hepatocytes assessed as reduction in parasite load at 0.0625 to 4 uM administered 2 hrs post infection and measured after 48 hrs post infection with medium change at 24 hrs post infection by fluorescent microscopic analysis. Type of data set: functional, organism-based. In outline: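 Parasite number and size in unfixed cells by automated microscopy at 48 hpi. Detached cells collected at 65 hpi, counted by fluorescence microscopy, expressed as % of 48 h parasite number. n = 4; one-way ANOVA with Dunnett's test.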

The nature of data set [7]: Cardiotoxicity in Langendorff perfused Wistar rat heart assessed as coronary perfusion pressure at 0.1 to 10 uM. In kind it is toxicity, tissue-based.
Data set [8] in a line: Cardiotoxicity in Langendorff perfused Wistar rat heart assessed as frequency of heart rate at 1 uM by electrocardiography (reference value: 247.05 to 275.90 bpm). In kind it is toxicity, tissue-based.
A short description of data set [9]: Cardiotoxicity in Langendorff perfused Wistar rat heart assessed as frequency of heart rate at 3 uM by electrocardiography (reference value: 247.05 to 275.90 bpm). In kind it is toxicity, tissue-based.
A short description of data set [10]: Cardiotoxicity in Langendorff perfused Wistar rat heart assessed as cycle length interval time at 0.1 uM by electrocardiography (reference value: 217.15 to 242.23 milliseconds). In kind it is toxicity, tissue-based.
Data set [11] can be described thus: Cardiotoxicity in Langendorff perfused Wistar rat heart assessed as cycle length interval time at 1 uM by electrocardiography (reference value: 217.15 to 242.23 milliseconds). Type of data set: toxicity, tissue-based.
Data set [12] is described as follows: Cardiotoxicity in Langendorff perfused Wistar rat heart assessed as cycle length interval time at 3 uM by electrocardiography (reference value: 217.15 to 242.23 milliseconds). Type of data set: toxicity, tissue-based.
Data set [13] in a line: Cardiotoxicity in Langendorff perfused Wistar rat heart assessed as cycle length interval time at 10 uM by electrocardiography (reference value: 217.15 to 242.23 milliseconds). Type of data set: toxicity, tissue-based.
Data set [14] is described as follows: Cardiotoxicity in Langendorff perfused Wistar rat heart assessed as PQ interval time at 1 uM by electrocardiography (reference value: 41.13 to 42.63 milliseconds). Type of data set: toxicity, tissue-based.
Data set [15] is described as follows: Cardiotoxicity in Langendorff perfused Wistar rat heart assessed as QRS interval time at 0.1 uM by electrocardiography (reference value: 13.31 to 14.35 milliseconds). In kind it is toxicity, tissue-based.
Data set [16] is described as follows: Cardiotoxicity in Langendorff perfused Wistar rat heart assessed as QRS interval time at 1 uM by electrocardiography (reference value: 13.31 to 14.35 milliseconds). In kind it is toxicity, tissue-based.
The nature of data set [17]: Cardiotoxicity in Langendorff perfused Wistar rat heart assessed as QRS interval time at 10 uM by electrocardiography (reference value: 13.31 to 14.35 milliseconds). In kind it is toxicity, tissue-based.
A short description of data set [18]: Cardiotoxicity in Langendorff perfused Wistar rat heart assessed as QTc interval time at 0.1 uM by electrocardiography (reference value: 76.45 to 80.07 milliseconds). In kind it is toxicity, tissue-based.
Data set [19] is described as follows: Cardiotoxicity in Langendorff perfused Wistar rat heart assessed as QTc interval time at 1 uM by electrocardiography (reference value: 76.45 to 80.07 milliseconds). Type of data set: toxicity, tissue-based.
A short description of data set [20]: Cardiotoxicity in Langendorff perfused Wistar rat heart assessed as QTc interval time at 3 uM by electrocardiography (reference value: 76.45 to 80.07 milliseconds). In kind it is toxicity, tissue-based.
A short description of data set [21]: Cardiotoxicity in Langendorff perfused Wistar rat heart assessed as QTc interval time at 10 uM by electrocardiography (reference value: 76.45 to 80.07 milliseconds). In kind it is toxicity, tissue-based.
Data set [22] deals with T1, Phosphoethanolamine N-methyltransferase (Plasmodium falciparum) (UniProt Q8IDQ9).
T1 sequence (whole entry): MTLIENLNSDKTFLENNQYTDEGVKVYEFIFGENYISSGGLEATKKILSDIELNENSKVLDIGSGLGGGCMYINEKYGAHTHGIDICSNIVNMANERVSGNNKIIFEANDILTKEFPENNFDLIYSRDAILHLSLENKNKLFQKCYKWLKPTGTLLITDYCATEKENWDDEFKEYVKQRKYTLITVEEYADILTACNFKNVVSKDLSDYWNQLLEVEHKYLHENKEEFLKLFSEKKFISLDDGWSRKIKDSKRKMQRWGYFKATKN
Kind of data set: Inhibition of plasmodium falciparum phosphoethanolamine N-methyltransferase expressed in Escherichia coli assessed as remaining enzyme activity at 100 uM using phosphoethanolamine as substrate and [methyl-14C] SAM by radiochemical assay. In outline: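 Recombinant PfPMT purified from E. coli, 2 μg per 100 μL reaction. Buffer 0.1 M HEPES-KOH pH 8.0, 2 mM Na2EDTA, 10% glycerol, 5% DMSO, with 30 μM SAM (100 nCi [methyl-14C]SAM) and 55 μM phosphoethanolamine; radiochemical read-out.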

As a reminder, the IC50 is the point on the concentration scale where inhibition reaches its midpoint. With `Clc1ccc(-c2ccc(CNCC3CCNCC3)o2)c(-c2ccccc2)c1`, the IC50 in data set [1] came to 880 nM; in data set [2], 1400 nM; in [3] it was 670 nM; in [4], 43 nM; in [5], 210 nM. Besides, the result in data set [6] was inactive. Besides, the Activity entry in data set [7] was “Non-Toxic”; in data set [8], 275.47 bpm; in [9], 276.4 bpm; in data set [22], 30%. For the same molecule, the Time was 218.32 ms in data set [10]; 217.02 ms in [11]; 216.73 ms in [12]; 232.2 ms in data set [13]; 41.59 ms in [14]; 14.2 ms in [15]. The Time in data set [16] stood at 13.7 ms; in data set [17], 17.91 ms; in [18], 74.92 ms; in data set [19], 77.21 ms; in data set [20] it was 78.56 ms; in data set [21], 83.77 ms.
